Screens: PubChem BioAssay, Broad Institute
Mot1-301 SUMO: SUMOylation pathway inhibition by Mot1-301 growth rescue. S. cerevisiae Mot1-301 growth rescue, ATP luminescence, 38.5C; percent above DMSO median, 100 means doubled. actives 1% (n = 320,000). growth rescue, % at 18.8 µM. AID 2716;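 active means every valid replicate shows activation above 250% relative to neutral control wells; inactive means the rest, any valid replicate at or below 250%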
Statin myotox sup: protects C2C12 myotubes from simvastatin toxicity; ATP luminescence, 48 h; scaled: DMSO 0, geranylgeraniol control 100; rescue of ATP level, % at 7.49 µM; actives 0.78% (n = 330,000); AID 602340;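 active means mean ATP rescue above about 67%, or every replicate alone reaching that limit, limit read from the data, passing the limit was not always enough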;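 further: myotubes were challenged with 10 µM simvastatin during compound exposure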
Cneo AK release: Cryptococcus neoformans lysis via adenylate kinase release | C. neoformans lysis, adenylate kinase release luminescence, 4 h; normalised: neutral wells 0, clomiphene wells 100 | lysis activity, % at 15 µM | actives 0.2% (n = 360,000) | AID 651654;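 active means mean lysis activity across replicates of at least 80%, whatever share of replicates individually reach that level; inactive means mean lysis activity below 80%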
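Material – Cryptococcus neoformans yeast cells · Quantity – 5 × 10^6 yeast cells/mL · Buffer or medium – YPD medium · Compound – single dose · Timing – 4 h static compound exposure, 37 °C, read 1 h post-reagent · Signal – adenylate kinase release luminescence · Read-out basis – lysis from increased AK signal · Benchmarks – Clomiphene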
Yeast Mot1 SUMO: inhibits SUMO pathway, affecting Mot1-301 yeast growth; shares compounds with Mot1-301 SUMO; S. cerevisiae Mot1-301 galactose growth, ATP luminescence, 24 h; -100 = growth of slx-deleted rescue strain; growth activity, percent, % at 42 µM; 2,300 tested, under 10 active;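 active means Signal drops as the depositor expects, and the fitted half-maximal dose is no more than ten times the top valid tested dose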;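 further: more negative values mean stronger growth rescue toward the control strain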
Numbers stand for hits; 0 = inactive; - = no result shown; + = active, no number. This is a sample that favours compounds with a hit; in the whole collection about 1.5% have one here.

SMILES	Mot1-301 SUMO	Statin myotox sup	Cneo AK release	Yeast Mot1 SUMO
C/C(=N\NC(=O)c1cccs1)c1c(O)cc(C)oc1=O	0	0	0	-
CCc1ccc(CN2CCN(S(=O)(=O)Cc3ccccc3)CC2)cc1	0	0	0	-
CC(=O)C1C(c2cccc(F)c2)NC(=O)NC1(O)C(F)(F)F (configuration not stated)	0	-	-	-
COc1ccc(NC(=O)Nc2ccc3c(c2)C(=O)N([C@H](C)CO)C[C@H](C)[C@@H](CN(C)C(=O)CCC(F)(F)F)OCCCC[C@@H](C)O3)cc1	-	-	0	-
CCOC(=O)CNC(=O)N1CCC(CCC(=O)N(C)Cc2ccccc2)CC1	0	0	0	-
C[C@@H]1CCCCO[C@H](CN(C)C(=O)c2ccncc2)[C@@H](C)CN([C@@H](C)CO)C(=O)c2cc(NC(=O)Cc3ccccc3)ccc2O1	-	0	0	-
CC(C)NC(=O)N(C)C[C@@H]1Oc2ccc(NC(=O)CCCCCC(=O)Nc3ccccc3N)cc2CC(=O)N([C@@H](C)CO)C[C@H]1C	-	0	0	-
COc1ccc(-n2c(C)cc(C)c(C(C)=O)c2=S)cc1	0	-	0	-
C[C@H](CO)N1C[C@H](C)[C@@H](CN(C)S(=O)(=O)c2ccc(Cl)cc2)Oc2ccc(NC(=O)CCN3CCOCC3)cc2CC1=O	-	0	0	-
COc1ccc(CCNC(=O)[C@@]2(Cc3ccccc3I)c3ccccc3C(=O)N(Cc3ccccc3OC)[C@H]2c2ccc(CO)cc2)cc1	-	-	0	-
CCN(C(=O)Cn1c(=O)oc2ccccc21)c1cccc(C)c1	627.5	0	0	0
O=C(O)c1cn(Cc2ccccn2)c(=O)c2ccccc12	+	-	-	0
O=C(CSc1nnc(CNC(=O)c2ccccc2F)o1)NCCc1ccccc1	+	-	0	0
CCOc1ccc(C(=O)Nc2ccc(N3CCN(C)CC3)cc2)cc1[N+](=O)[O-]	690.5	-	-	0
COCCn1c(=NC(=O)c2ccc(S(=O)(=O)N3CCOCC3)cc2)sc2cc(S(N)(=O)=O)ccc21	551.5	0	0	0
Cc1nnc(C)n1/N=C/c1cc2ccccc2nc1Cl	608	0	0	0
COC(=O)c1ccc(CN2CCN(C3CCCCC3)C(CCO)C2)cc1 (configuration not stated)	403	0	-	0
Cc1onc(-c2ccccc2)c1C(=O)OCC(=O)N(C)c1c(N)n(Cc2ccccc2)c(=O)[nH]c1=O	0	0	0	-
CCn1c(SCC(=O)N2CCOCC2)nnc1-c1ccco1	0	-	0	-
Cc1ccc(/C=N/NC(=O)c2cc(-c3ccc(C)o3)[nH]n2)cc1	0	0	0	-
CCN(Cc1ccccc1)C(c1ccccn1)c1nnnn1C1CCCCC1 (configuration not stated)	-	0	0	-
C[C@@H]1CN([C@H](C)CO)C(=O)c2cccc(NS(C)(=O)=O)c2O[C@H]1CN(C)CC1CCCCC1	-	0	0	-
CNC[C@@H]1OCCCC[C@H](C)Oc2ccc(NC(=O)Nc3ccc(F)cc3)cc2C(=O)N([C@@H](C)CO)C[C@@H]1C	-	0	0	-
COc1ccc(NC(=O)Nc2ccc3c(c2)C(=O)N([C@H](C)CO)C[C@@H](C)[C@@H](CN(C)S(=O)(=O)c2ccc(F)cc2)O3)cc1	-	0	0	-
O=C(COC(=O)Cc1ccsc1)NC1CCCCCC1	609.1	0	-	0
SMILES	Mot1-301 SUMO	Statin myotox sup	Cneo AK release	Yeast Mot1 SUMO
COc1cccc(CN(C)C(=O)C23CC4CC(CC(C4)C2)C3)c1	0	0	0	-
CN1c2ccc(-c3cccc(C#N)c3)cc2[C@@H]2[C@@H](CCN2S(=O)(=O)c2ccccc2)[C@@H]1CO	-	0	0	-
CN(CC(=O)NCc1cccs1)S(=O)(=O)c1cccc2nsnc12	435.9	0	0	0
CN(c1cccnc1)c1ncnc2[nH]ncc12	+	0	0	0
c1ccc(C(c2nnnn2C2CCCC2)N2CCCCCC2)nc1 (configuration not stated)	0	0	0	-
Cc1ccc(NC(=O)CN(C)C(=O)c2cccc(Br)c2)cc1	694.6	0	0	0
COC(=O)C1CN(C(=O)C(C)Oc2ccccc2F)c2ccccc2O1 (configuration not stated)	0	0	0	-
O=C(c1ccccc1)N1CCN(C(=O)C2CC2)CC1	0	0	0	-
C[C@@H]1CN([C@@H](C)CO)C(=O)c2cc(C#CCN(C)C)cnc2O[C@@H]1CN(C)C(=O)Nc1ccccc1F	-	0	0	-
Cc1cc(C(=O)Nc2cccc3c2O[C@@H](CN(C)S(=O)(=O)c2ccc(F)cc2)[C@H](C)CN([C@H](C)CO)C3=O)n(C)n1	-	-	0	-
COC(=O)C1CCN(S(=O)(=O)Cc2ccccc2)CC1	689	0	0	0
